Test results as given in the EternaBench riboswitch data.

Test system: MS2 coat protein
Assay: apparent Kd, MS2 coat protein; higher = weaker binding; RNA-MaP array; FMN 200 µM where present
In short: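 The apparent Kd is reported as the median of filtered per-cluster binding-curve fits. To get these curves, designs transcribed by stalled E. coli RNA polymerase on Illumina sequencing-chip clusters were titrated with SNAP-549-labelled MS2 coat protein from 0.7 or 1.5 nM, doubling to 3 µM. Titrations were run without and then with constant ligand in 100 mM Tris-HCl pH 7.5, 80 mM KCl, 4 mM MgCl2, BSA, DTT, yeast tRNA and Tween-20, and green signal was normalised to red-channel RNA signal and control-cluster median Fmax.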

[1] = designed as: OFF switch for flavin mononucleotide, no ligand
[2] = ligand present: flavin mononucleotide, designed as: OFF switch for flavin mononucleotide
[3] = designed as: ON switch for flavin mononucleotide, no ligand
[4] = ligand present: flavin mononucleotide, designed as: ON switch for flavin mononucleotide

Row | Sequence | apparent Kd [1] [nM] | apparent Kd [2] [nM] | apparent Kd [3] [nM] | apparent Kd [4] [nM]
1 | UGUUGGAGCAGAGGAUAUACAUGAGGAUCACCCAUGUAAUAAAGUGAAGCCUGGAAACAGGCAAUGUAGAAGGCUGCUCCGACA | 10.1 | 73.6 | – | –
2 | AGACCGUUCGAGAAGGUGCGAGAGAAAUGUGAGUGAGGAUAUUGAAACAUGAGGAUCACCCAUGUCAUGAGGAUCGCCGAUGUG | – | – | 39.6 | 31.6
3 | ACGCGAUGGGAGAAGGUACUUUAAUUAGGUUACACAUGAGGAUCACCCAUGUAAGGAUAUCCCAUCGUUAAAUAUUAUACAGCA | 6.16 | 5.41 | – | –
4 | GCGUUACAUGAGGAUCACCCAUGUGAGGAUAUGGUGCGGUACUGUCCUGUCGCGUACUCCAGAAGGCACGGGUG | 150 | 85.3 | – | –
5 | CAGUACUGAGGAUAUACAUGAGGAUCACCCAUGUGUUCCAGCUAGGAGACUAGCAAAAGUAGAAGGCAGUACUG | 27 | 345 | – | –
6 | GGGCGACAUGAGGAUCACCCAUGUAACCUAAACGAAGGAUAUGGGCCUGAACGUCCAGGACCAGAAGGUCGGAAAU | – | – | 23.6 | 17.9
7 | GCUGGGUAGGCAGGAUAUCCUCGCGCAAACACAUGAGGAUCACCCAUGUACACAAAACGUGAUAUGGAGAAGGGCUGACCCACA | – | – | 33.2 | 6.68
8 | AAUAAACUCACAGGAUAUAGCAGAGGUCGCGUGUACUUACAGGCGACGAUGCUAGAAGGGUGACCACAUGAGGAUCACCCAUGU | – | – | 961 | 153
9 | AACUCGUCAGGAUAUGCGCGCAGAUAAUACGCUUCGCAAUUGCAGAAGGGACAUGAGGAUCACCCAUGUAAAUA | 29.8 | 32 | – | –
10 | GUACUGUAGUGAGGAUAUACGAGUGCGAUAGCACGGCGAUCCAAUUAUACAUGAGGAUCACCCAUGUAGAAGGCACUUCAGUAC | 9.04 | 41 | – | –
11 | GUCAGCUCGUGAGGAUAUACAUGUGCUGGAUACAGCACUAAUAGAAUCACAUGAGGAUCACCCAUGUAGAAGGCACGAGCUGAU | 17.6 | 39.4 | – | –
12 | AUACUCAUGUAAGGAUAUGCAGCCGUUUCGGCUGCAGAAGGUACUAUAAUACAUGAGGAUCACCCAUGUCUCUCGCCUUGCGAG | – | – | 710 | 89.7
13 | AGAUCUAGGACAGGAUAUACUGAUGGCUUCAUCGAAGAUGAAGCCAUCACAUGAGGAUCACCCAUGUAGAAGGGUCCUAGAUCA | 14.5 | 14.9 | – | –
14 | GGAAAUCAUGUAGGAUAUGCAUGGCGAAGCUACGCAGAAGGACAUGAGGAUCACCCAUGUUAUAGCUACCCAGUUCGGUGGCAA | 133 | 180 | – | –
15 | CGUAUGUCAGGAUAUGCGUAAACCGGUCAGGGCGAGCGGCAGCAGAAGGGACAUGAGGAUCACCCAUGUUCGGG | 46.7 | 46.6 | – | –
16 | UGUGCGUUGAUCUUAGAUCGGAGUACAUGAGGAUCACCCAUGUAGGAUAUUCAAAGACGCAGAUAGAAGAAGGACAUAGGUUUC | 7.85 | 11.6 | – | –
17 | AAUUAAUUGUAGAAGGUACUUAAUUAUGUUAUGUAAGGAUAUACGUAAUUAUUACGACAUGUAUGACAUGAGGAUCACCCAUGU | – | – | 7.72 | 7.82
18 | CGAUAUAUGAAGGGCGAACGCGCACAUGAGGAUCACCCAUGUAGAAGGCGAUCCGCAACGCGGAUCGAGGAUAUAUAGUAUACA | 37 | 33.8 | – | –
19 | ACGGUGGUCACAGGAUAUCCAGCCCGCGUGCCUGGAGAAGGGUGACUCAGAACCACAUGAGGAUCACCCAUGUGCCUUGCCGUA | – | – | 140 | 33.4
20 | UUGGACGUCGUAGGAUAUGUAGGAUAUUCCUACAUGAGGAUCACCCAUGUUGACAUGGAAGAAGGACAGAAGGAUGAUGUCCAU | – | – | 414 | 5.34
21 | UGUCGGAGAAGAGGAUAUUACAUGAGGAUCACCCAUGUAUGAACCAAUAGCUGGAAACAGCAAUGUAAGAAGGCUGCUCCGACA | 5.32 | 23.1 | – | –
22 | UCGCGGGUGCAGAAGGGAUAGGCCUAUUUUCGUGGUAUCCAAACUUAACAUGAGGAUCACCCAUGUCAGGAUAUGCCCACGCGA | 8.72 | 10.7 | – | –
23 | GAGACGUCAGGAUAUCUGAUGUCUAACUUCGGUUAGACAUCAGAGAAGGGACAUGAGGAUCACCCAUGUCUCAA | 16.9 | 12.1 | – | –
24 | AUCUGGUCCUUACGCCCACAUGAGGAUCACCCAUGUCAGGCACAGGAUAUCCCGGGAGCUUUGGUGGAGAAGGGUGCCCUUGGG | 55.6 | 100 | – | –
25 | GCACGGAGUGUAGGAUAUUAGUGCGAUUAGCACUGAGAAGGACAUGAGGAUCACCCAUGUUCCUCAAUAACAUACCUUCCGUGC | 13.8 | 10.6 | – | –
26 | UUUACGAAAGUCGAACGAUGUAGCAGAAGGACAUGAGGAUCACCCAUGUCAGCUGUAACAGCCAUGUAGGAUAUGCUACAUAAA | 5.78 | 5.92 | – | –
27 | GGAUAGGACAGAGGAUAUACGUGCUAGAGAUACUAGCAAAAUUUCCUCACAUGAGGAUCACCCAUGUAGAAGGCUGUCCCAUCG | 15.3 | 327 | – | –
28 | GAAUAUUCGUUGUACAUGAGGAUCACCCAUGUGUCUUUACAUGAGGAUAUGGAUUCUAAUUGGAUCCAGAAGGCAUGAAUAUUC | – | – | 154 | 53.1

Row | Sequence | apparent Kd [1] [nM] | apparent Kd [2] [nM] | apparent Kd [3] [nM] | apparent Kd [4] [nM]
29 | GCACGGUUGCUAGGAUAUCCUUGCGAUUAGCAAGGAGAAGGAGCACAUGAGGAUCACCCAUGUACCUCAAUAAUCCAUCCGUGC | 14.8 | 14.2 | – | –
30 | AAUGUCUGAGGAUAUCGUUUUUUGUACAUGAGGAUCACCCAUGUCCAAUUUUGUAUAUUACGAGAAGGCAGUGGAA | 14.9 | 22.4 | – | –
31 | GCAGUGUCAGGAUAUAGUUCGAGUUCGGAAAUGAGCUUGAGCUAGAAGGGACAUGAGGAUCACCCAUGUGCUGU | 38 | 83.2 | – | –
32 | AAUUAAGAUCUAGGAUAUCACGUCGAUUAGACGUGAGAAGGAGAUCAUAACAUGAGGAUCACCCAUGUAUUACAUGAAUUAAUU | – | – | 28 | 25.9
33 | AAUGAGCAGUAGAAGGCAUGUCUACGGACAUGAGGAUCACCCAUGUUGUGAAUCCGAAAGGAGCAUGAGGAUAUACUGCUCUAA | – | – | 70.7 | 14.7
34 | UUUAUUUUUACAGGAUAUCAUCUAUUUAACUCAUGCACAUGUUUACAUGAGGAUCACCCAUGUUUUGAGAAGGGUAUUGAAACA | – | – | 246 | 259
35 | CUUUAGUGAGGAUAUGUGGCUUCGAUCGUGAGAUCGAGGCUACAGAAGGCACAUGAGGAUCACCCAUGUACCUU | 14.3 | 17 | – | –
36 | AUCAGCUUGACAGGAUAUGCAUGUCAACGAAAGUUGACAAUCUUAAUAACAUGAGGAUCACCCAUGUAGAAGGGUCGAGCUGAU | 17.4 | 19.9 | – | –
37 | UAUGAUUGAGGAUAUUGUACUGCUGACAUGAGGAUCACCCAUGUAUGCUAACUCGGCCGUCGAGAAGGCAAUUAUG | 141 | 51 | – | –
38 | AGCCUACAUGAGGAUCACCCAUGUCAGGAUAUCUCGCGACAUGUCAAGUUCACGUUGCAGAGAAGGGACUCGGG | 56.6 | 63.6 | – | –
39 | ACAUGAGGAUCACCCAUGUACAGGGUUUAGUUUCAUUGUUUGAAGGAUAUACUUAGUUAGUUGUUGUAGAAGGUCAUAUUUUAU | 203 | 265 | – | –
40 | GAAUUCGCAUGAGGAUAUGCACUCAUUUCAUGUGCAGAAGGUAUUUCAUUAGACAUGAGGAUCACCCAUGUAUUGGUCACUAAC | – | – | 21.5 | 16.6
41 | GUCUUGAUAGGAUAUACAUGAGGAUCACCCAUGUCCCACCCGUUACCUCUGGCCCUAUGUAGAAGGAUCGUCUG | 50.2 | 45.6 | – | –
42 | AUACGCUGAGGAUAUACCAAAACAACAACCUCGUGUAUAAUACAUGAGGAUCACCCAUGUAGAAGGCAGUAAAC | 58.6 | 116 | – | –
43 | GGUACUCAAAGAGUACCAAUACGAACAUGAGGAUCACCCAUGUAGGAUAUGCUACUCAAAGAGUAGCAGAAGGACAUGUGCUUA | 25.9 | 135 | – | –
44 | CUGAUGUUAGGAUAUCAGGUCACGCGCGAAGGCGCGCGGCAUGAGAAGGAACAUGAGGAUCACCCAUGUGACGA | 42.8 | 160 | – | –
45 | GGACCUCCUGAGGAUAUUGCAUCACCCGACUGAUAAGAAGGCAGAACAUGAGGAUCACCCAUGUGGGUACUCGG | 32.3 | 36.1 | – | –
46 | UUUUGGCGGGCAGGAUAUACUAAGACAUGAGGAUCACCCAUGUACUUGCAAGAUGUCCGUGUCGAGUAGAAGGGCCAAGCUAUA | 4.97 | 7.8 | – | –
47 | CAGGACAGGAAACGGAGCGGCCAACAUGAGGAUCACCCAUGUAAGGAUAUGCCUACUAAAAGUAGGCAGAAGGUACAGAAGGCA | 29.9 | 73.1 | – | –
48 | UGUUGUAUUACAGGAUAUCUAUUAUUUGUAUUUAGAGAAGGGUAUUCACAUGAGGAUCACCCAUGUAUAUACGAGGAAGUUGUG | – | – | 61.3 | 58.6
49 | UAGGAGUACGUAGGAUAUGUAGGAUAUUCCUACAUGAGGAUCACCCAUGUUAGCAUGGAAGAAGGACAGAAGGACGUGCUCCUU | – | – | 1090 | 16.1
50 | GCCUUAUCGGUCAGGAUAUACACCCGCCAGUUGUUGUAGAAGGGACAUGAGGAUCACCCAUGUACAUUACAUUG | 21.2 | 33.8 | – | –
51 | GGAAUAUUUACAGGAUAUGUUUUGUUAAGUCGAGCAGAAGGGUAGAUGUCUUACACGGUUUGUUACAUGAGGAUCACCCAUGUU | – | – | 114 | 35.1
52 | AUUCCCAACCAGAAGGACAUGAGGAUCACCCAUGUAGGAUAUGGGUGGGCGACCCGAACUUGGACGAAAUCGCAAUUCUCACAC | – | – | 57.8 | 10.4
53 | UUAAAUCAUGUAGGAUAUGCAUGGCGAAGCUACGCAGAAGGACAUGAGGAUCACCCAUGUUAUAGCGACCAAGUUAGGUUGCAA | 88.7 | 211 | – | –
54 | CUAUUACGAGGAUAUGAUUUAAAUAACAUGAGGAUCACCCAUGUUUUUACGUUAUUUUGUUUAGAAGGCGUAUUGU | 52.9 | 35.7 | – | –
55 | CAACCGUUGCAGAAGGUUAAAUAUAUCAACUUAUGGACAACAUGAGGAUCACCCAUGUUUUUGUUGAAGGAUAUGCAAGGGUUG | 5.89 | 5.71 | – | –
